Screening data (PubChem)
APJ agonist: agonists of human apelin receptor APJ, primary screen, CHO-K1 cells, PathHunter beta-arrestin, luminescence | P35414 | 0% DMSO wells, 100% apelin | activation, % at 20 µM | hit rate 0.11% among 330,000 | AID 2520, 2010;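 active = activation more than six SD over the plate average, tested at 20 µM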;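 note: 0% = DMSO alone and 100% = apelin-13 at 10 nM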
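Test system – PathHunter CHO-K1 APJ (AGTRL-1) beta-arrestin reporter cells · Input – 1000 cells/well · Compound – single test compound dose, 20 µM final, 1% DMSO · Times – compound stimulation 90 min at 25 °C, detection 60 min · Technique – beta-gal luminescence · Read-out basis – APJ–arrestin association signal · Control set – negative DMSO alone, positive Apelin-13 at 10 nM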
CXCR6 block: CXCR6 receptor inhibitors, primary screen, cell-based, beta-arrestin, luminescence, CHO-K1 PathHunter, 1536-well. inhibition, % at 20 µM. hit rate 0.36% among 360,000. AID 602244, 2012. C-X-C chemokine receptor type 6 (Homo sapiens), O00574; in the data active = inhibition above about 34%, passing the limit was not always enough;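 note: antagonist mode with CXCL16 agonist at 10 nM final; 0% = 10 nM CXCL16 with DMSO and 100% = unstimulated wells without agonist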
Target sequence (O00574 whole entry, looked up): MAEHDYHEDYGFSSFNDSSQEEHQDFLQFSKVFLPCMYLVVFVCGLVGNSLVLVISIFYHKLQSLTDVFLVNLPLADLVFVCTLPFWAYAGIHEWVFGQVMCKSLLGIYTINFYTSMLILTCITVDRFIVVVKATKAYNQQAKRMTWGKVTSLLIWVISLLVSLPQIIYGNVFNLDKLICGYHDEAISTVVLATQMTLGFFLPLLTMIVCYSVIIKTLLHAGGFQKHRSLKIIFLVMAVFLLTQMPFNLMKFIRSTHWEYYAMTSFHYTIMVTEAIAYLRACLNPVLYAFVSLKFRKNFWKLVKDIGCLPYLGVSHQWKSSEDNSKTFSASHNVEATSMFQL
APJ antag: antagonists of human apelin receptor APJ, primary screen, CHO-K1 cells, beta-arrestin complementation, luminescence; hit rate 0.32% among 330,000; inhibition, % at 20 µM; AID 2521, 2010; P35414;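 active = inhibition above about 40% at 20 µM, limit read from the data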;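 note: cells challenged with 10 nM apelin-13 agonist together with compound; plate controls were apelin-13 plus DMSO wells for no effect and DMSO wells lacking apelin-13 for full effect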
EBI2 antag: EBI2 receptor antagonists, beta-arrestin recruitment, primary screen, cell-based, luminescence, 7a,25-OHC stimulation, uHTS; inhibition, % at 5 µM; AID 651636, 2012; 7a,25-OHC stimulated; hit rate 0.81% among 360,000; in the data active = inhibition above about 38%;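 note: enzyme fragment complementation signal reports receptor beta-arrestin coupling in cells; 0% = agonist plus DMSO wells and 100% = wells without agonist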
CCR6 antagonist: CCR6 receptor antagonists, primary screen, cell-based, CHO-K1, luminescence, beta-arrestin, uHTS | hit rate 0.49% among 340,000 | inhibition, % at 20 µM | CHO-K1 CCR6 PathHunter beta-arrestin, CCL20-stimulated | C-C chemokine receptor type 6 (Homo sapiens), P51684 | AID 493098, 2011;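 active = compounds whose inhibition of the agonist-driven luminescence signal at 20 µM reaches about 50%, limit read from the data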;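 note: cells stimulated with CCL20 at 14 nM final; plate controls were DMSO with CCL20 for no effect and DMSO without agonist for full effect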
Numbers without * were called inactive; · = no result given. A selection: hits, their analogues and other compounds. The true share with any hit is near 1.5%.

SMILES | APJ agonist | CXCR6 block | APJ antag | EBI2 antag | CCR6 antagonist
CCN(CC)C(=O)Oc1ccc(Cl)c2cccnc12 | -0.1 | -11.8 | -3.8 | -3.1 | 9.8
Cc1cc(C)c(C)c(S(=O)(=O)N2CCC(C(=O)N3CC(C)CC(C)C3)CC2)c1C (configuration not stated) | -6.4 | 8.6 | 2.1 | 6.4 | 7.1
CCOC(=O)N1CCN(C(=O)COc2ccc(S(=O)(=O)NC(C)C)cc2)CC1 | -2.1 | -0.3 | 13.0 | -6.2 | 8.1
Cc1cc(NC(=O)CSCC(=O)N2CCN(c3ccccc3)CC2)no1 | -0.9 | 0.0 | -5.9 | -7.6 | 4.4
O=[N+]([O-])c1cc([N+](=O)[O-])c2nonc2c1Nc1ccc(O)cc1 | -0.5 | 27.6 | 6.9 | -2.2 | 51.5*
CC(=O)OCCNc1cc(SCc2ccco2)c2nonc2c1[N+](=O)[O-] | · | 49.7* | · | -27.8 | 75.3*
O=C(Oc1c(CN2CCOCC2)cc(Cl)c2cccnc12)c1ccccc1Cl | -1.9 | 27.7 | 10.8 | 53.0* | 41.9
c1ccc(N2CCN(c3ccccc3)C2c2cccnc2)cc1 | -4.7 | 4.9 | -6.8 | 2.1 | 14.7
COc1ccc(N(CC(=O)NCc2ccco2)C(=O)CNS(=O)(=O)c2ccc(Cl)cc2)cc1 | 3.4 | 1.9 | -1.8 | 4.4 | 17.7
CCCN1CCN(C(=O)c2cc3c(s2)-c2ccccc2OC3)CC1 | -2.0 | -1.8 | 10.1 | 88.2* | 9.8
C/C(=N\NC(=O)C1CCCN(S(=O)(=O)c2ccccc2)C1)c1ccccn1 (configuration not stated) | -7.2 | 40.5* | 34.6 | 2.2 | ·
CCNc1nc(NCC)n2c(SCC(=O)Nc3ccc(C)c(C)c3)nnc2n1 | 7.4 | 2.6 | -10.1 | 3.8 | 11.1
CSc1ncc(Cl)c(C(=O)Nc2ccc(S(=O)(=O)Nc3nccc(C)n3)cc2)n1 | -8.3 | 4.5 | 9.8 | 2.9 | 20.2
COC(=O)c1ccccc1NC(=O)NN1CCN(C)CC1 | 2.4 | 0.0 | 18.4 | 0.2 | -17.4
O=C(Nc1ccc(OCc2ccccc2)cc1)Nc1nnc([C@@H]2C[C@H](O)[C@@H](CO)O2)s1 | · | -0.9 | · | -3.5 | ·
CCC(=O)NC(c1ccc(C)cc1)c1cc(Cl)c2cccnc2c1O (configuration not stated) | -4.2 | 12.0 | 25.8 | 31.6 | 55.8*
COc1ccc(Cn2cc(CN3CC(N4CC=CC4)CS3(=O)=O)nn2)cc1 (configuration not stated) | · | -5.6 | · | -13.0 | ·
O=C(c1cc(-c2ccco2)on1)N1CCN(C(c2ccccc2)c2ccccc2)CC1 | -5.2 | 16.6 | 20.1 | 91.1* | 17.7
CN(C)C(=S)N=c1ssc(=S)n1Cc1ccccc1 | · | 19.0 | · | 11.7 | 50.7*
Cc1ccc(Nc2nc(-c3c(C)nc4ccccn34)cs2)cc1 | -0.8 | -8.0 | -0.3 | 65.3* | -11.8
CCOc1ccccc1N1C(=O)CC(Sc2n[nH]c(-c3ccccc3)n2)C1=O (configuration not stated) | -1.9 | -8.0 | 3.9 | -11.9 | 70.2*
COc1ccc(CN2CCN(C(=O)c3cccs3)CC2)cc1 | 0.2 | 1.8 | -17.1 | -18.1 | 0.0
COc1cc(/C=C2/C(=O)N(c3ccc([N+](=O)[O-])cc3)N=C2N2CCOCC2)ccc1O | -3.1 | 36.9 | 32.0 | 5.9 | 55.2*
Cc1nc(SCc2nc3ccc(Br)cc3[nH]2)c2oc3ccccc3c2n1 | -0.5 | 12.1 | -6.1 | 1.5 | 3.2
O=C(c1nnsc1S(=O)c1ccc(Cl)cc1)N1CCOCC1 (configuration not stated) | -1.5 | 66.6* | 23.9 | 26.6 | 73.8*
Cc1ccc(OCC(=O)NNC(=S)NC(=O)C(C)(C)C)c(Br)c1 | -5.3 | 37.7 | 9.9 | 6.3 | 58.8*
O=C(COC(=O)/C=C/c1cccc(Br)c1)NC1CCCCC1 | -3.1 | -5.7 | -0.7 | 3.3 | 3.7
NC(=O)c1cc(-c2ccccc2)sc1NC(=O)Cc1ccc(S(=O)(=O)N2CCOCC2)s1 | 0.2 | -1.3 | 6.4 | 49.7* | -16.5
Clc1ccc(CSc2nccn2Cc2ccccc2)cc1 | -7.5 | -10.5 | -10.1 | 76.6* | 25.7
